For one assay, the target named is Activin receptor type-1 (Homo sapiens, UniProt Q04771). Kind of assay: Inhibition of human ALK2 (147 to end residues) using casein as substrate incubated for 40 mins in presence of [gamma-33ATP] by scintillation counting based radiometry assay. A digest of the protocol:
(§1)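 Eurofins radiometric enzymatic assay with ATP at Km for each kinase. IC50 was derived from a 9-point dose–response curve run in duplicate.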

Assay [1] addresses T1, Serine/threonine-protein kinase 17A (Homo sapiens) (UniProt Q9UEE5).
T1 sequence (whole entry): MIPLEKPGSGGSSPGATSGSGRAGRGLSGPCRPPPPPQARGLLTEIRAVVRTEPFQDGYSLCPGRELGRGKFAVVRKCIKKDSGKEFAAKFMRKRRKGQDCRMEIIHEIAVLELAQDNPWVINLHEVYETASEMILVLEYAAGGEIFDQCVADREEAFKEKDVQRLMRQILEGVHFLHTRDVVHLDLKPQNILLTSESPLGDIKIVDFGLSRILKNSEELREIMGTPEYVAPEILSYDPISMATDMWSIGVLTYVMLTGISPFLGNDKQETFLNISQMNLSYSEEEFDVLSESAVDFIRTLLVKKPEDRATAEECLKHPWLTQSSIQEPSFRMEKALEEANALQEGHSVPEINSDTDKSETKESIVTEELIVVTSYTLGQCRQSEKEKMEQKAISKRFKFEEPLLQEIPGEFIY
Kind of assay: Inhibition of full length recombinant human DRAK1 using KKLNRTLSFAEPG as substrate at 1 uM incubated for 40 mins in presence of [gamma-33P-ATP] by radiometric scintillation assay relative to control. A digest of the protocol:
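Eurofins radiometric kinase assay with ATP at Km for each kinase. Compound was tested at a single 1 μM concentration in duplicate, and the result is reported as percent of control.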

The target in assay [2] is Casein kinase II subunit alpha (Homo sapiens, UniProt P68400). Description: Inhibition of full length recombinant human CSNK2A1 using RRRDDDSDDD as substrate incubated for 40 mins in presence of [gamma-33P-ATP] by radiometric scintillation assay. The method, boiled down:
as §1

Activin receptor type-1, sequence (Q04771 whole entry): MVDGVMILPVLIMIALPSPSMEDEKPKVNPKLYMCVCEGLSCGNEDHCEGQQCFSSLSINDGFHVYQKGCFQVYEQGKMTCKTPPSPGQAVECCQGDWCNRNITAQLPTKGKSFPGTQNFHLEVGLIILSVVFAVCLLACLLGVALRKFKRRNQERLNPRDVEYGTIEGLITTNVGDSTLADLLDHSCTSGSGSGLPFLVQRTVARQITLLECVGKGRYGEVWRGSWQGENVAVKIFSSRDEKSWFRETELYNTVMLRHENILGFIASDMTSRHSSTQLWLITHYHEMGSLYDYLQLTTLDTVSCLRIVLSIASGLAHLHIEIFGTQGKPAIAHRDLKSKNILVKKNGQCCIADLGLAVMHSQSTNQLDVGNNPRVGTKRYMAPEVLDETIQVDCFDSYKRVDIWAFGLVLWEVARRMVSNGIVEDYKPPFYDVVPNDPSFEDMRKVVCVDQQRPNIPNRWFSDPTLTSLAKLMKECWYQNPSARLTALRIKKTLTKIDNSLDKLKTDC
Casein kinase II subunit alpha, sequence (P68400 whole entry): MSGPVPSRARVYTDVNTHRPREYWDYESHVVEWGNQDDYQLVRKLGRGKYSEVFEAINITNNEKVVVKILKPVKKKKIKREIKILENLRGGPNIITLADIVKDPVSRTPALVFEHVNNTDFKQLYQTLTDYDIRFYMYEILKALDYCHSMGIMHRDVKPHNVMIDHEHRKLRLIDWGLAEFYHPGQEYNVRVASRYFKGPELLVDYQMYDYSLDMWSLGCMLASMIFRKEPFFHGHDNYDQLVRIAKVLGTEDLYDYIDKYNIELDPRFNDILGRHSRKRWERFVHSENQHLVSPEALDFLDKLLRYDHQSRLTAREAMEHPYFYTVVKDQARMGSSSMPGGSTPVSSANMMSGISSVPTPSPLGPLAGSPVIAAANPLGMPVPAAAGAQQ

Broadly, the IC50 is the concentration at which inhibition is half-maximal. `c1cc(CN2CCOCC2)cc(Nc2nccc(NCCc3cnc[nH]3)n2)c1`: the half-inhibitory concentration (IC50) on Activin receptor type-1 was 537 nM. For the same compound, the % control in assay [1] was found to be 78%. `NS(=O)(=O)c1ccc(CNc2nc(Nc3cccc(CN4CCOCC4)c3)ncc2Br)cc1`: in assay [2], the IC50 was > 10000 nM.

Values taken from ChEMBL document CHEMBL5046221, “Identification of Pyrimidine-Based Lead Compounds for Understudied Kinases Implicated in Driving Neurodegeneration” (J Med Chem, 2022).
